Results taken from PMC11520665 (Critical Care, 2024).
Numbered stars: 1 amine (or outer) side, 2 acyl side, 3 side chain; on linkers, the order of the positions; unused ones are H or OH. Bridge positions count the residues as written; N and C are the ends. Square brackets hold non-standard residues; d marks the D form. Peptide text beside a SMILES is read from it. * marks the point of attachment. Orn(4R-OH,5R-OCH2CH2NMe3+) = C[N+](C)(C)CCO[C@@H](N[*:3])[C@H](O)C[C@H](N[*:1])C(=O)[*:2]; pTerphenylCO(4''-OnC5H11) = CCCCCOc1ccc(-c2ccc(-c3ccc(C(=O)*)cc3)cc2)cc1; hTyr(3S-OH,4S-OH) = N[C@H](C(=O)O)[C@H](O)[C@@H](O)c1ccc(O)cc1; Pro(3S-OH,4S-Me) = C[C@H]1CN[C@H](C(=O)O)[C@H]1O; Hyp = O=C(O)[C@@H]1C[C@@H](O)CN1

How the values were obtained:
[1] = cited from earlier work
[2] = Safety: treatment-emergent adverse events; assay type: in vivo, patients (adults); settings: safety population
Method in brief: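 Post-hoc pooled data from two randomised, double-blind, double-dummy trials. The safety population was adults in the ICU at randomisation who received ≥1 dose. Dosing was IV test compound weekly (400 mg Day 1, 200 mg Day 8, optional later 200 mg) or IV comparator echinocandin daily (70 mg Day 1, then 50 mg/day). TEAEs ran from dosing to follow-up, coded MedDRA 23.0, graded mild/moderate/severe, and summarised descriptively.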

[3] = ICU at randomisation, n=46 rezafungin, n=67 caspofungin
[4] = ICU at randomisation, number of events per severity

For `CCCCCOc1ccc(-c2ccc(-c3ccc(C(=O)N[C@H]4C[C@@H](O)[C@@H](OCC[N+](C)(C)C)NC(=O)[C@@H]5[C@@H](O)[C@@H](C)CN5C(=O)[C@H]([C@@H](C)O)NC(=O)[C@H]([C@H](O)[C@@H](O)c5ccc(O)cc5)NC(=O)[C@@H]5C[C@@H](O)CN5C(=O)[C@H]([C@@H](C)O)NC4=O)cc3)cc2)cc1` [Rezafungin] ({pTerphenylCO(4''-OnC5H11)}-[Orn(4R-OH,5R-OCH2CH2NMe3+)]T[Hyp][hTyr(3S-OH,4S-OH)]T[Pro(3S-OH,4S-Me)]; lactam 1-C), the half-life [1] is listed as 120 to 140 h, the “TEAE: Abdominal abscess, patients” value [2, 3] is listed as 1 (2.2) n (%) and the “TEAE: Abdominal pain, patients” value [2, 3] is listed as 4 (8.7) n (%). The “TEAE: Acidosis, patients” value [2, 3] was 1 (2.2) n (%), the “TEAE: Acute kidney injury, patients” value [2, 3] was 1 (2.2) n (%) and the “TEAE: Anaemia, patients” value [2, 3] was 7 (15.2) n (%). The “TEAE: Atrial fibrillation, patients” value [2, 3] was 3 (6.5) n (%), the “TEAE: Bradycardia, patients” value [2, 3] was 1 (2.2) n (%) and the “TEAE: Constipation, patients” value [2, 3] was 2 (4.3) n (%). The “TEAE: Decubitus ulcer, patients” value [2, 3] was 3 (6.5) n (%), the “TEAE: Deep vein thrombosis, patients” value [2, 3] was 1 (2.2) n (%) and the “TEAE: Diarrhoea, patients” value [2, 3] was 7 (15.2) n (%). The “TEAE: Dyspnoea, patients” value [2, 3] was 0 (0) n (%), the “TEAE: Fluid overload, patients” value [2, 3] was 4 (8.7) n (%) and the “TEAE: Hyperkalaemia, patients” value [2, 3] was 2 (4.3) n (%). The “TEAE: Hypertension, patients” value [2, 3] was 3 (6.5) n (%), the “TEAE: Hypokalaemia, patients” value [2, 3] was 4 (8.7) n (%) and the “TEAE: Hypotension, patients” value [2, 3] was 3 (6.5) n (%). The “TEAE: Insomnia, patients” value [2, 3] was 4 (8.7) n (%), the “TEAE: Multiple organ dysfunction syndrome, patients” value [2, 3] was 3 (6.5) n (%) and the “TEAE: Nausea, patients” value [2, 3] was 4 (8.7) n (%). The “TEAE: Peripheral oedema, patients” value [2, 3] was 3 (6.5) n (%), the “TEAE: Pleural effusion, patients” value [2, 3] was 0 (0) n (%) and the “TEAE: Pneumonia, patients” value [2, 3] was 3 (6.5) n (%). For the same compound, the “TEAE: Pneumothorax, patients” value [2, 3] was 0 (0) n (%), the “TEAE: Pyrexia, patients” value [2, 3] was 2 (4.3) n (%) and the “TEAE: Respiratory failure, patients” value [2, 3] was 0 (0) n (%). For the same compound, the “TEAE: Sepsis, patients” value [2, 3] was 5 (10.9) n (%), the “TEAE: Septic shock, patients” value [2, 3] was 6 (13.0) n (%) and the “TEAE: Vomiting, patients” value [2, 3] was 7 (15.2) n (%). The “≥ 1 TEAE” value [2, 3] was 41 (89.1) n (%), the “≥ 1 TEAE leading to study/drug discontinuation” value [2, 3] was 8 (17.4) n (%) and the “≥ 1 serious TEAE” value [2, 3] was 28 (60.9) n (%). The “≥ 1 study drug-related TEAE” value [2, 3] was 4 (8.7) n (%), the “≥ 1 study drug-related TEAE leading to study/drug discontinuation” value [2, 3] was 0 (0) n (%) and the “≥ 1 study drug-related serious TEAE” value [2, 3] was 1 (2.2) n (%). For the same compound, the “TEAE: Abdominal abscess, event severity (n): mild/moderate/severe” value [2, 4] was 0/1/0, the “TEAE: Abdominal pain, event severity (n): mild/moderate/severe” value [2, 4] was 1/2/1 and the “TEAE: Acidosis, event severity (n): mild/moderate/severe” value [2, 4] was 1/1/0. For the same compound, the “TEAE: Acute kidney injury, event severity (n): mild/moderate/severe” value [2, 4] was 1/1/0, the “TEAE: Anaemia, event severity (n): mild/moderate/severe” value [2, 4] was 2/4/1 and the “TEAE: Atrial fibrillation, event severity (n): mild/moderate/severe” value [2, 4] was 1/2/0. The “TEAE: Bradycardia, event severity (n): mild/moderate/severe” value [2, 4] was 0/1/0, the “TEAE: Constipation, event severity (n): mild/moderate/severe” value [2, 4] was 2/0/0 and the “TEAE: Decubitus ulcer, event severity (n): mild/moderate/severe” value [2, 4] was 2/1/0. The “TEAE: Deep vein thrombosis, event severity (n): mild/moderate/severe” value [2, 4] was 1/0/0, the “TEAE: Diarrhoea, event severity (n): mild/moderate/severe” value [2, 4] was 6/1/0 and the “TEAE: Dyspnoea, event severity (n): mild/moderate/severe” value [2, 4] was 0/0/0. The “TEAE: Fluid overload, event severity (n): mild/moderate/severe” value [2, 4] was 0/3/1, the “TEAE: Hyperkalaemia, event severity (n): mild/moderate/severe” value [2, 4] was 2/0/0 and the “TEAE: Hypertension, event severity (n): mild/moderate/severe” value [2, 4] was 2/1/0. For the same compound, the “TEAE: Hypokalaemia, event severity (n): mild/moderate/severe” value [2, 4] was 3/1/0, the “TEAE: Hypotension, event severity (n): mild/moderate/severe” value [2, 4] was 2/1/0 and the “TEAE: Insomnia, event severity (n): mild/moderate/severe” value [2, 4] was 3/1/0. The “TEAE: Multiple organ dysfunction syndrome, event severity (n): mild/moderate/severe” value [2, 4] was 0/0/3, the “TEAE: Nausea, event severity (n): mild/moderate/severe” value [2, 4] was 0/4/0 and the “TEAE: Peripheral oedema, event severity (n): mild/moderate/severe” value [2, 4] was 3/0/0. For the same compound, the “TEAE: Pleural effusion, event severity (n): mild/moderate/severe” value [2, 4] was 0/0/0, the “TEAE: Pneumonia, event severity (n): mild/moderate/severe” value [2, 4] was 0/0/3 and the “TEAE: Pneumothorax, event severity (n): mild/moderate/severe” value [2, 4] was 0/0/0. For the same compound, the “TEAE: Pyrexia, event severity (n): mild/moderate/severe” value [2, 4] was 1/1/0, the “TEAE: Respiratory failure, event severity (n): mild/moderate/severe” value [2, 4] was 0/0/0 and the “TEAE: Sepsis, event severity (n): mild/moderate/severe” value [2, 4] was 3/2/1. The “TEAE: Septic shock, event severity (n): mild/moderate/severe” value [2, 4] was 0/1/5, the “TEAE: Vomiting, event severity (n): mild/moderate/severe” value [2, 4] was 4/4/0 and the “Study drug-related serious TEAEs, events” value ([2]; each event n = 1) was “infusion-related reaction”.
